The nature of data set [1]: Clearance in rat microsomes. It is filed as ADME, Microsome.
Data set [2] in a line: Chemical stability at pH 1 incubated for 2 hrs. Conditions: buffer, pH 1, 2 h. The data set is classed as physicochemical. Summed up:
(§1)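 Compound was held in aqueous buffer at the stated pH for 2 h at 37 °C.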

A short description of data set [3]: Drug concentration in mouse CSF at 30 mg/kg, ip measured after 16 hrs. It is filed as ADME, organism-based, Cerebrospinal fluid. Conditions: read-out: Ct.
A short description of data set [4]: Drug concentration in mouse CSF at 30 mg/kg, ip measured after 8 hrs. It is filed as ADME, organism-based, Cerebrospinal fluid. Particulars: read-out: Ct.
Data set [5] relates to mouse P-gp. Briefly: Apparent permeability across apical to basolateral side in pig LLC-PK1 cells expressing mouse P-gp. It is filed as ADME, cell-based, Sus scrofa. Summed up:
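LLC-PK1 porcine kidney cells transfected with human or mouse P-gp were grown as polarized monolayers on filter membranes. Compound was dosed to the apical side and receiver appearance followed over 3 h at 37 °C. A→B Papp was measured with the P-gp inhibitor zosuquidar present at 1 µM.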

Data set [6] is described as follows: Genotoxicity in Salmonella typhimurium by Ames test. It is filed as toxicity. Particulars: salmonella enterica subsp. enterica serovar typhimurium.
A short description of data set [7]: Drug concentration in mouse CSF at 10 mg/kg, ip measured after 4 hrs. The data set is classed as ADME, organism-based, Cerebrospinal fluid. Particulars: read-out: Ct.
Data set [8] is described as follows: Plasma protein binding in rat assessed as fraction unbound by equilibrium dialysis based LC-MS/MS method. It is filed as ADME, cell-free.
A short description of data set [9]: Average drug concentration in mouse plasma at 10 mg/kg, ip measured after 4 hrs. It is filed as ADME, organism-based. Particulars: in vivo. Summed up:
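Mice received 3, 10 or 30 mg/kg i.p. The compound was dissolved in DMSO/Tween 80 (1:1) and diluted with 8 parts saline (NaCl/DMSO/TW80 80/10/10). Plasma was taken 4 h after injection and average concentrations reported.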

A short description of data set [10]: Clearance in Wistar rat at 1 mg/kg, iv measured upto 24 hrs by LC-MS/MS analysis. It is filed as ADME, organism-based. Conditions: in vivo. Summed up:
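Male Wistar rats (N = 3 per group) received a single dose. The i.v. dose was 1 mg/kg in NMP/0.9% NaCl 30:70. The p.o. dose was 5 mg/kg in NMP/HPMC/diisooctyl sulfosuccinate 10:90. Blood was taken into K2EDTA from 0.083 (i.v.) or 0.25 h to 24 h. Plasma was assayed by LC-MS/MS and analysed non-compartmentally.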

Data set [11] can be described thus: Oral bioavailability in Wistar rat at 5 mg/kg measured upto 24 hrs by LC-MS/MS analysis. It is filed as ADME, organism-based. Particulars: in vivo. In short, it runs like this:
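Male Wistar rats, single dose. i.v. in NMP/0.9% NaCl 30:70; p.o. and i.p. in NMP/HPMC/diisooctyl sulfosuccinate 10:90; 3 per i.v./p.o. group, 6 i.p. K2EDTA plasma sampled 0.083–7 h, plus 24 h for i.v./p.o.; brain and CSF at 1, 2, 7 h (i.p. only). LC-MS/MS, noncompartmental analysis.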

Data set [12] is described as follows: Clearance in mouse microsomes. The data set is classed as ADME, Microsome.
Data set [13] is described as follows: Average drug concentration in mouse plasma at 30 mg/kg, ip measured after 2 hrs. The data set is classed as ADME, organism-based. Conditions: read-out: Cave. Summed up:
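In a time course, mice were injected i.p. with 30 mg/kg in NaCl/DMSO/Tween 80 (80/10/10). Average plasma levels were determined at the stated time points over 24 h.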

Data set [14] concerns the target CYP2D6 (Homo sapiens, UniProt P10635). The experiment in a line: Inhibition of CYP2D6 (unknown origin) at 10 uM relative to control. The data set is classed as ADME.
Data set [15] is described as follows: Drug concentration in mouse CSF at 30 mg/kg, ip measured after 4 hrs. The data set is classed as ADME, organism-based, Cerebrospinal fluid. Conditions: read-out: Ct.
Data set [16] is described as follows: Drug concentration in mouse CSF at 30 mg/kg, ip measured after 24 hrs. The data set is classed as ADME, organism-based, Cerebrospinal fluid. Particulars: read-out: Ct.
Data set [17] can be described thus: Chemical stability at pH 4 incubated for 2 hrs. The data set is classed as physicochemical. Conditions: buffer, pH 4, 2 h. Summed up:
as §1

Data set [18] can be described thus: Plasma protein binding in human assessed as fraction unbound by equilibrium dialysis based LC-MS/MS method. The data set is classed as ADME, cell-free. Summed up:
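Equilibrium dialysis across a 12–14 kDa cutoff membrane in a Teflon 96-well device. Pooled frozen plasma is adjusted to pH 7.4 and spiked at 1000 nM initial total, against Soerensen buffer pH 7.4. Incubation is 5 h at 37 °C, 5% CO2, with diazepam control in each well. %fu = 100 × buffer/matrix concentration after dialysis; recovery accepted at 80–120%.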

Some results are limits rather than exact numbers.

Sequence of CYP2D6 (P10635 whole entry): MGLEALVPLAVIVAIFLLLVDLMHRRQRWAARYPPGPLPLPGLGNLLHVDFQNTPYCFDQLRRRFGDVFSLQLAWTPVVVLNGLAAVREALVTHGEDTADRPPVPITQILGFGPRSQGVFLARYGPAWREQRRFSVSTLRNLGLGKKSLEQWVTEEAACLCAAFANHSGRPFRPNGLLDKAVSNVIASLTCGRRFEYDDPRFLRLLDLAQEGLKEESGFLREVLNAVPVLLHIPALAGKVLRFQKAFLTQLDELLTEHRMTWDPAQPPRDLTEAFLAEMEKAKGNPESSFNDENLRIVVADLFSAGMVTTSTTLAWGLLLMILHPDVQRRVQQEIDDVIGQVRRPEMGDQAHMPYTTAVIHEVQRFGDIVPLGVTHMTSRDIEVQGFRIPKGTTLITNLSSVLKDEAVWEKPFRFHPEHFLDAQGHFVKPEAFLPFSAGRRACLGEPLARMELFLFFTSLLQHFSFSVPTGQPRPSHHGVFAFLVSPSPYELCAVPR

The term microsomal CLint denotes the rate of metabolic loss divided by the concentration. Read a low microsomal CLint as slow turnover. The term Papp A→B denotes the apparent permeability from the apical to the basolateral side of a cell layer. The fraction unbound is the share of the substance not bound to proteins or other matrix. The term clearance denotes the rate of elimination divided by the concentration. The term inhibition denotes the change of the read-out against control, counted positive when it falls. Turning to `O=C1CO[C@H]2CCN(C(=O)N3CCC(Cc4ccc(C(F)(F)F)cc4)CC3)C[C@H]2N1`, the microsomal CLint in data set [1] was 11 µL/min/mg; in [12], less than 10 µL/min/mg. Further, the Stability entry in [2] and in data set [17] was “Stable” in each case. The concentration at 16 h in data set [3] was determined as 48 nM. Further, the concentration at 8 h in data set [4] is 346 nM. For the same compound, the Papp A→B in [5] was determined as 24.4 ×10⁻⁶ cm/s. Moreover, in data set [6], the Activity entry is recorded as “Non-Toxic”. For the same compound, the concentration at 4 h worked out at 123 nM in data set [7] and 455 nM in data set [15]. In addition, the fraction unbound in data set [8] was 0.032; in data set [18], 0.043. The Cave in data set [9] is on record as 7496 nM. In addition, the clearance in data set [10] was found to be 4.6 mL/min/kg. In addition, in data set [11], the bioavailability was found to be 115%. For the same compound, the concentration at 2 h in data set [13] was 42000 nM. Moreover, the inhibition at 10 µM in [14] is -12%. The concentration at 24 h in data set [16] came to 2 nM.
